Consider 1 molecule from ChEMBL document CHEMBL3259708, “Thienoquinolines as novel disruptors of the PKCε/RACK2 protein-protein interaction” (J Med Chem, 2014).

Structures are written as SMILES. The source made the active and inactive calls. No cut-off for these calls is given here.

One data set concerns PC-3. As to the kind of experiment: Antiproliferative activity against human PC3 cells expressing luciferase gene up to 50 uM. The class given is cell-based. The procedure, abridged: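 HeLa-HLR and PC-3 cells seeded ~10 000/well; agent added after 4 h at various concentrations for 72 h; growth read by SRB assay; mean ±SD of three independent experiments, triplicate samples each.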

In another data set the test system is HeLa. The experiment in a line: Antimigratory activity against human HeLa cells expressing doxycycline-inducible PKCepsilon at 25 uM after 24 hrs by scratch migration assay. It counts as functional, cell-based. The procedure, abridged:
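HeLa cells carrying doxycycline-inducible constitutively active PKCε grown to log phase; ~1 mm scratch made in monolayer with pipet tip, washed with PBS, then given 2 μg/mL doxycycline plus 25 μM test agent for 24 h; controls untreated or doxycycline plus DMSO; gap closure viewed by microscope.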

Data set [1] concerns the target T1, Protein kinase C epsilon type (Homo sapiens) (UniProt Q02156).
T1 sequence (whole entry): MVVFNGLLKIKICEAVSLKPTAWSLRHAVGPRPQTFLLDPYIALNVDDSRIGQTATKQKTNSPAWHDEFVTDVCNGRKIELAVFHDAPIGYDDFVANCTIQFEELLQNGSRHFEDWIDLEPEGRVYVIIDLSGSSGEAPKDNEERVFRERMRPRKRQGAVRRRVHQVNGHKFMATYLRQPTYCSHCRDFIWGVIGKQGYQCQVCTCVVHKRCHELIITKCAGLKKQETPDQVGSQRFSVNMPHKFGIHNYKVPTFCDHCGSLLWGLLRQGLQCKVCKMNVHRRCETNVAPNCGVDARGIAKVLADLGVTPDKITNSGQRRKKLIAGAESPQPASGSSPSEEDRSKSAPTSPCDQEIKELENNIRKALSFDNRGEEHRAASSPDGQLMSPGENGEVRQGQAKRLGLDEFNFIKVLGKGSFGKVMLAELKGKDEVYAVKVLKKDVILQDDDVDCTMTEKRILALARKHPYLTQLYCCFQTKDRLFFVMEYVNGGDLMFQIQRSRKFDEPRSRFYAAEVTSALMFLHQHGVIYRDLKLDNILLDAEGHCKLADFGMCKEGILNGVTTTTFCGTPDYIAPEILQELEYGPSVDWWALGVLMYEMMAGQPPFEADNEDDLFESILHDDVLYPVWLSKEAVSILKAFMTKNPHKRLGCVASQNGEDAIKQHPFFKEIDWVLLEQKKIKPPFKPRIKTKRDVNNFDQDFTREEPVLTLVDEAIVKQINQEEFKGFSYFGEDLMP
The experiment in a line: Inhibition of PKCepsilon-induced phosphorylation of MARCKS in human HeLa cells at 50 uM by SDS-PAGE analysis. The class given is cell-based. In short, it runs like this: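 HeLa cells serum-starved 16 h, treated with 50 μM agent for 30 min with 100 nM TPA for the last 10 min; 150 μg lysate protein on SDS 8–16% gels, blotted for MARCKS pSer152/156 with tubulin loading control; densitometry of three independent experiments.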

The target of data set [2] is Protein kinase C eta type (Homo sapiens) (UniProt P24723). As to the kind of experiment: Inhibition of PKCeta (unknown origin) at 50 uM.
Protein kinase C eta type (Homo sapiens), sequence (P24723 whole entry): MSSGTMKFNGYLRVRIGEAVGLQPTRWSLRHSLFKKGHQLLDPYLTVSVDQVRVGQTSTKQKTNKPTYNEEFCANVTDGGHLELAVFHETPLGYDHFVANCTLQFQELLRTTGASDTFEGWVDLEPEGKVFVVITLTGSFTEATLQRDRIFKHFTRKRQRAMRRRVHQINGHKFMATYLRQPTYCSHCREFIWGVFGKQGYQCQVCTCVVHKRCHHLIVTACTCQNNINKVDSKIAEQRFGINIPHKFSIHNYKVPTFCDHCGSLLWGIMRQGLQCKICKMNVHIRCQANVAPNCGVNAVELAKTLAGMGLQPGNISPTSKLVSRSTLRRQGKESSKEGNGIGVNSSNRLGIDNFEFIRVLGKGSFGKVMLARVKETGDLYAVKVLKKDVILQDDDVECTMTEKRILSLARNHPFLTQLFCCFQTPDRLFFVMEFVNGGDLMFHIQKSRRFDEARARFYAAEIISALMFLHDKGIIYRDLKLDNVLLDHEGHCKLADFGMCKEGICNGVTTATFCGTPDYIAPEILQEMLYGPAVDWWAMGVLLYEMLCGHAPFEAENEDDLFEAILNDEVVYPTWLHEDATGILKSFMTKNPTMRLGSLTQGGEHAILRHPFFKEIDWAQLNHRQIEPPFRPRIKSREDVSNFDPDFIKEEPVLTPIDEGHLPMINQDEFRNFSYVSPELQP
The target of data set [3] is T2, NUAK family SNF1-like kinase 1 (Homo sapiens) (UniProt O60285).
T2 sequence (whole entry): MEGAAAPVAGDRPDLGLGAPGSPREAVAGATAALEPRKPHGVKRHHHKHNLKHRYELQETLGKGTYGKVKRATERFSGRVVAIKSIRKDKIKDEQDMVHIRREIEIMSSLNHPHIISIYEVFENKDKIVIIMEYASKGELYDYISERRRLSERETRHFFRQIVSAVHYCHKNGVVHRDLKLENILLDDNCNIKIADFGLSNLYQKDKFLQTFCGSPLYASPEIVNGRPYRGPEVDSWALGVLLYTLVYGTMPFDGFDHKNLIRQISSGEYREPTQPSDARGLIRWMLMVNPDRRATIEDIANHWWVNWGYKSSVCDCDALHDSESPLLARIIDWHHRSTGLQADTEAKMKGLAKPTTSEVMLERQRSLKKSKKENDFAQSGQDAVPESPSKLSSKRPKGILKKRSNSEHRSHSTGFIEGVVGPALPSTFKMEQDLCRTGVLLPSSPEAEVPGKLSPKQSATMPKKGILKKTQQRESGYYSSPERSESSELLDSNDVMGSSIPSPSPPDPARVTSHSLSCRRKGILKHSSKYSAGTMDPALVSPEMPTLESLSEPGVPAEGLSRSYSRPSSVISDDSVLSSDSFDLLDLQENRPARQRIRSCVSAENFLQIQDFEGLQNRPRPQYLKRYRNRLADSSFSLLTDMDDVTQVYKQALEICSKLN
As to the kind of experiment: Inhibition of NUAK1 (unknown origin) at 25 uM; values are per cent of control.

Data set [4] addresses Tyrosine-protein kinase BTK (Homo sapiens) (UniProt Q06187). The experiment in a line: Inhibition of BTK (unknown origin) at 25 uM; values are per cent of control.
The target in data set [5] is Protein kinase C beta type (Homo sapiens) (UniProt P05771). The experiment in a line: Inhibition of recombinant GST-tagged PKCbeta2 (unknown origin)-His-tagged RACK1 interaction after 1 hr by ELISA-based assay relative to untreated control. The procedure, abridged: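 ELISA: 200 ng His-tagged RACK1 coated overnight at 4 °C; agent added 30 min at room temperature; 500 ng GST-PKCβII activated with CaCl2, phosphatidylserine and TPA for 10 min, then bound 1 h; detected with anti-GST and HRP secondary, ABTS colour at 420 nm.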
Protein kinase C beta type (Homo sapiens), sequence (P05771 2-671 limits assumed): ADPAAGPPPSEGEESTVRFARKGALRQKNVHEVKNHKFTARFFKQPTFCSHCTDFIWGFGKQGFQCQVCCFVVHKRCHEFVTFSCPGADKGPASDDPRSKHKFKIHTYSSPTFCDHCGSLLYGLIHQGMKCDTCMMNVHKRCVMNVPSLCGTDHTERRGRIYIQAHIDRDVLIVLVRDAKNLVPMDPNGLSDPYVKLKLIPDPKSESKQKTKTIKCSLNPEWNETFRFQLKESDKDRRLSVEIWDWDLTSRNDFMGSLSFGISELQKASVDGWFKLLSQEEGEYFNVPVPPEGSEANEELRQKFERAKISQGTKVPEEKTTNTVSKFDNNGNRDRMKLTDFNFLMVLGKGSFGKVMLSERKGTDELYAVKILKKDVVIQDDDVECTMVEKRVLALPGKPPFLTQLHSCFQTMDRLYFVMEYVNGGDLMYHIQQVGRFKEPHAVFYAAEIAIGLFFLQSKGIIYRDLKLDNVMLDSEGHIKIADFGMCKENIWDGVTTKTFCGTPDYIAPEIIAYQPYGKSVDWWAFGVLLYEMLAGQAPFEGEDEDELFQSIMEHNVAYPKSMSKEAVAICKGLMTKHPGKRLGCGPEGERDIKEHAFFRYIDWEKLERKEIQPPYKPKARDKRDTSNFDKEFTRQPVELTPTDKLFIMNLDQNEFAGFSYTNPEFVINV

Tyrosine-protein kinase BTK (Homo sapiens), sequence (Q06187 whole entry): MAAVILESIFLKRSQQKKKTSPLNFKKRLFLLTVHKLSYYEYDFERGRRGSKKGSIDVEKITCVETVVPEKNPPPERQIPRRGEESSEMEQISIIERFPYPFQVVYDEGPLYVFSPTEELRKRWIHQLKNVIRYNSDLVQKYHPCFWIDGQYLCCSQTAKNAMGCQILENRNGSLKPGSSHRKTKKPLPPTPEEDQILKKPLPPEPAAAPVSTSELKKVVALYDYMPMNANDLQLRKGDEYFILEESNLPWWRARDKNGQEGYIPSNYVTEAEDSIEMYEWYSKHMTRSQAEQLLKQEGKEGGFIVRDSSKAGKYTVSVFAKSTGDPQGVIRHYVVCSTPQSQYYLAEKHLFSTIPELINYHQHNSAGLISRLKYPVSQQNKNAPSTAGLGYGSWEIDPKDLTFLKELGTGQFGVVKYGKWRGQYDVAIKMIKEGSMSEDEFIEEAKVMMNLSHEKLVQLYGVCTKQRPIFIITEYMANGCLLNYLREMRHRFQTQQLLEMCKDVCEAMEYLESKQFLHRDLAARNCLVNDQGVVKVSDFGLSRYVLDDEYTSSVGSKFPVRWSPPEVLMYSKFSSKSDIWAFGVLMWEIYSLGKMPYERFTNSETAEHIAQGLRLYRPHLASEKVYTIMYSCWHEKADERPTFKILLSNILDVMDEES

What is called inhibition is the change of the read-out against control, counted positive when it falls. As a reminder, the residual activity is what remains of the control signal, in per cent. A high value points to a small loss of activity. `CC(=O)c1cccc(NC(=O)c2sc3nc4cc5c(cc4cc3c2N)OCCO5)c1`: the Activity result with PC-3 is reported as “Non-toxic”. Further, the inhibition result (with HeLa; in data set [1]) was “Active” each time. Also, the inhibition in data set [2] turned out to be 80%. For the same molecule, the residual activity in data set [3] was 49%; in data set [4] it was 42%. Further, the inhibition result in data set [5] was “inactive”.
